ChEMBL document CHEMBL4411301, “Design, Biological Evaluation, and Molecular Modeling of Tetrahydroisoquinoline Derivatives: Discovery of A Potent P-Glycoprotein Ligand Overcoming Multidrug Resistance in Cancer Stem Cells” (J Med Chem, 2019)
Active and inactive are the calls of the source. The calls are words filed in the database; no cut-off is given here.

What was measured:
[1] = organism: Homo sapiens; assay: Induction of doxorubicin accumulation in P-gp knocked out human primary mesothelioma stem cells co-expressing CRISPR-Cas at 10 nM after 3 hrs by spectrofluorimetric analysis; type: functional
In short: (§1)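 Patient-derived glioblastoma (line 4, patient #2) or mesothelioma (line 5, patient #1) stem cells, untreated, scrambled CRISPR-Cas or P-gp CRISPR-Cas knockout. Incubated 3 h with 5 µM doxorubicin. Cells lysed in ethanol/0.3 N HCl and doxorubicin read fluorimetrically at ex 475/em 553 nm, converted to nmol/mg protein by calibration. Duplicates, n=3, mean ± SEM, one-way ANOVA.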

[2] = biological target: Multidrug resistance-associated protein 1 (Homo sapiens, UniProt P33527); assay: Inhibition of MRP1 (unknown origin) expressed in MDCK cells assessed as increase in calcein-AM accumulation incubated for 30 mins by calcein-AM dye based fluorescence assay; type: cell-based
Multidrug resistance-associated protein 1, sequence (P33527 whole entry): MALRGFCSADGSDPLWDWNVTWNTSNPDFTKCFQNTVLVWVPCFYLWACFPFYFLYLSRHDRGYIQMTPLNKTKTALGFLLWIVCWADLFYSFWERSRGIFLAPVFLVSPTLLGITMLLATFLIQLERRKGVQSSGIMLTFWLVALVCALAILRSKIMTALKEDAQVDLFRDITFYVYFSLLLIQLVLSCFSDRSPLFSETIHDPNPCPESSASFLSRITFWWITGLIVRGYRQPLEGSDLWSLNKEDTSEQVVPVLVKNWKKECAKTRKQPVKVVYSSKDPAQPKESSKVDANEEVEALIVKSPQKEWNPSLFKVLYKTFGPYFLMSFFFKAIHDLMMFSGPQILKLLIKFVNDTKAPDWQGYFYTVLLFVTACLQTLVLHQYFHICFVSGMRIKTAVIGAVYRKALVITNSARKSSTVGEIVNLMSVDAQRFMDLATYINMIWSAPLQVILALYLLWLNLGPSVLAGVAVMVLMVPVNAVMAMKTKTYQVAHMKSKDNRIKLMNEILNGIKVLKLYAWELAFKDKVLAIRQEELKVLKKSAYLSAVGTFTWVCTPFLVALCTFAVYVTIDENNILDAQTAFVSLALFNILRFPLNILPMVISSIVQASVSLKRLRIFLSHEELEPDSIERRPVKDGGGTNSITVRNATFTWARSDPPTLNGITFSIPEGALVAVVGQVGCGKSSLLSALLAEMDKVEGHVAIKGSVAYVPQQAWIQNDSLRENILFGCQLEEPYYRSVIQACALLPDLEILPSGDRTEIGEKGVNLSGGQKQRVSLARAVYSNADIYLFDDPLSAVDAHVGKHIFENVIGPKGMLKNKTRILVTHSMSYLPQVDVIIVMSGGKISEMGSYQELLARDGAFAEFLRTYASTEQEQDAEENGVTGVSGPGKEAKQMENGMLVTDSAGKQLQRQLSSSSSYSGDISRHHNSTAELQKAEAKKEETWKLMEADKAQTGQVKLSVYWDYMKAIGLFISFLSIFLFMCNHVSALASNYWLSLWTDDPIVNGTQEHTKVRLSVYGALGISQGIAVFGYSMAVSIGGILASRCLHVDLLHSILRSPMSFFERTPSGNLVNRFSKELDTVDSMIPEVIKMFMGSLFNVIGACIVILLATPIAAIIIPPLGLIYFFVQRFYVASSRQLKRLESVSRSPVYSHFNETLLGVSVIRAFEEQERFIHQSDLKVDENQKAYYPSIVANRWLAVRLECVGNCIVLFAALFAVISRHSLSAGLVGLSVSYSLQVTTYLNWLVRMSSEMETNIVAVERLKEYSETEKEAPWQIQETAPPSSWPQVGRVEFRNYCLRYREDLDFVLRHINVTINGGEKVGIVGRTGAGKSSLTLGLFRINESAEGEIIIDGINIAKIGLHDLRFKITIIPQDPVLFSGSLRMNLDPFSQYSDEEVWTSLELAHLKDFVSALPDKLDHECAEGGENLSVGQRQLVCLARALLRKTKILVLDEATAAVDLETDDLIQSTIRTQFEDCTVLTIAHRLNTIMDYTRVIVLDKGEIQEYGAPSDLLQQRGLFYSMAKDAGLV
In short: (§2)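 MDCK-MDR1 or MDCK-MRP1 cells seeded at 30,000/well and grown to confluence overnight. Compound (0.1–100 µM final, in medium) incubated 30 min at 37 °C, then calcein-AM added (2.5 µM final) for 30 min. Cells washed with ice-cold PBS and read at ex 485/em 535 nm. EC50 fitted from % fluorescence increase over untreated vs log dose. Mean ± SEM, three experiments in triplicate.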

[3] = organism: Homo sapiens; assay: Induction of doxorubicin accumulation in P-gp knocked out human primary glioblastoma stem cells co-expressing CRISPR-Cas at 10 nM after 3 hrs by spectrofluorimetric analysis; type: functional; in short: as §1
[4] = biological target: T1, ATP-dependent translocase ABCB1 (Homo sapiens, UniProt P08183); assay: Inhibition of MDR1 in human GSC assessed as increase in doxorubicin-induced cell toxicity at 10 nM after 24 hrs by LDH release assay; conditions: 0.01 µM
T1 sequence (P08183 whole entry): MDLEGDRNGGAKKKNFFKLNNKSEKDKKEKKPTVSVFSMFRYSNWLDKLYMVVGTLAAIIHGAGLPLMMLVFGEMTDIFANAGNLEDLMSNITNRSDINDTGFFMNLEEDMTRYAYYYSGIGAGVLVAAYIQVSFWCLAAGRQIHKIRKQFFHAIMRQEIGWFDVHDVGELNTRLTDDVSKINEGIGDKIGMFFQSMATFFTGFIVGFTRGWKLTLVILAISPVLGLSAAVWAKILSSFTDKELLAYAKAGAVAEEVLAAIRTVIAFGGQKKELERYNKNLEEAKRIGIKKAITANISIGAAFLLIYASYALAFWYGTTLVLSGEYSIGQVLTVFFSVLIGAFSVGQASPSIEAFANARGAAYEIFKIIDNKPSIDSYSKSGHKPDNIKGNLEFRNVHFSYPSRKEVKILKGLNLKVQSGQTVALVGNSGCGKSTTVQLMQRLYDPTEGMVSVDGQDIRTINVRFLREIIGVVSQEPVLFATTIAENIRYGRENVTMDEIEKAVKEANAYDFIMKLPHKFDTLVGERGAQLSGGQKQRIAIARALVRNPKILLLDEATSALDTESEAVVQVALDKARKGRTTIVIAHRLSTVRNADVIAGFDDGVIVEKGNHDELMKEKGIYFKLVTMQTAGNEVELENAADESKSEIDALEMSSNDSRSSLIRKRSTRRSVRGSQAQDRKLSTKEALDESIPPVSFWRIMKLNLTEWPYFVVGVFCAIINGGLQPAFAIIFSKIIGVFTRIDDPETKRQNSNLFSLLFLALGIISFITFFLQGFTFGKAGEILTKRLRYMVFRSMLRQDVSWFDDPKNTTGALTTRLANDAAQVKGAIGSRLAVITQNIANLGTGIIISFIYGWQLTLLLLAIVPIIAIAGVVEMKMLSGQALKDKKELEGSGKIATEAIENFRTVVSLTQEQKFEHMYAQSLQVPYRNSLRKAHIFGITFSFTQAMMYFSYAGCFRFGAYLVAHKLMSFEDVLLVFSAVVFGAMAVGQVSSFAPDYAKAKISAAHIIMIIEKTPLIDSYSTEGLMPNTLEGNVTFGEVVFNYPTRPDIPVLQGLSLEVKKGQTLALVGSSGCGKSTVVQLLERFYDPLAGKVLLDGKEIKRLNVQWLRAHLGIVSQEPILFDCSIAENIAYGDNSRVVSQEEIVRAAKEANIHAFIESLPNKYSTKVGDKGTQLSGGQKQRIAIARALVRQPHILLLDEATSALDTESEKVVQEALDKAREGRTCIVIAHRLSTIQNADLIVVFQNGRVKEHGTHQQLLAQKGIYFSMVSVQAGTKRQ

[5] = organism: Homo sapiens; assay: Induction of intracellular doxorubicin accumulation in human differentiated primary glioblastoma cells at 10 to 10000 nM after 3 hrs by spectrofluorimetric analysis; type: functional, cell-based
In short: (§3)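 Differentiated or stem cells from primary glioblastoma or mesothelioma of 3 patients (stem cells used within passage 6). Incubated 3 h with 5 µM doxorubicin, alone or with compound (DMSO 1% v/v). Washed, lysed in ethanol/0.3 N HCl, doxorubicin fluorescence read at ex 475/em 553 nm and expressed as nmol/mg cell protein via calibration curve. Duplicates, n=3, mean ± SEM.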

[6] = Cytotoxicity against human GSC at 10 nM after 24 hrs by LDH release assay; conditions: 0.01 µM
[7] = biological target: MDR1 (ABCB1, P-glycoprotein) (Homo sapiens, UniProt P08183); assay: Activity at MDR1 in human Caco2 cells assessed as efflux ratio of apparent permeability from basolateral to apical side over apical to basolateral side; type: cell-based; conditions: Caco-2
MDR1 (ABCB1, P-glycoprotein), sequence (P08183 whole entry): as above
In short: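 Caco-2 cells grown 21 days on filter inserts, then washed with HBSS and equilibrated 30 min at 37 °C. Compound at 100 µM added to the donor side and incubated 120 min at 37 °C. Papp in nm/s calculated as (VA/Area) × ([drug]acceptor/[drug]initial)/time, membrane area 0.11 cm2. BA/AB ratio from two independent experiments.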

[8] = Cytotoxicity against human MSC at 10 nM after 24 hrs by LDH release assay; conditions: 0.01 µM
[9] = biological target: T1, ATP-dependent translocase ABCB1; assay: Inhibition of MDR1 in human primary mesothelioma stem cells assessed as increase in doxorubicin-induced reduction in cell viability at 10 nM after 72 hrs by ATPlite luminescence assay; conditions: 0.01 µM
In short: (§4)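 Primary glioblastoma or mesothelioma differentiated and stem cells incubated 72 h with medium, 5 µM doxorubicin, 10 nM compound or 1 µM elacridar, alone or combined (DMSO 1% v/v). Viability by ATPlite luminescence as % of untreated RLU. Quadruplicates, n=3, mean ± SEM, one-way ANOVA.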

[10] = biological target: T1, ATP-dependent translocase ABCB1; assay: Inhibition of MDR1 in human MSC assessed as increase in doxorubicin-induced cell toxicity at 10 nM after 24 hrs by LDH release assay; conditions: 0.01 µM
[11] = organism: Homo sapiens; assay: Induction of intracellular doxorubicin accumulation in human differentiated primary mesothelioma stem cells at 10 to 10000 nM after 3 hrs by spectrofluorimetric analysis; type: functional, cell-based; in short: as §3
[12] = biological target: T1, ATP-dependent translocase ABCB1; assay: Inhibition of MDR1 in human primary glioblastoma stem cells assessed as increase in doxorubicin-induced reduction in cell viability at 10 nM after 72 hrs by ATPlite luminescence assay; conditions: 0.01 µM; in short: as §4
[13] = biological target: T1, ATP-dependent translocase ABCB1; assay: Inhibition of MDR1 (unknown origin) expressed in MDCK1 cells assessed as potentiation of doxorubicin-induced decrease in cell proliferation at 1 uM administered alone on day 2 followed by drug addition day 3 along with doxorubicin addition by MTT assay; type: cell-based
In short: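 MDCK-MDR1 cells, 10000/well. On day 2, compound alone at 10 nM, 100 nM or 1 µM. On day 3, medium replaced with compound alone or with 10 µM doxorubicin; 48 h assay. MTT 0.5 mg/mL for 3–4 h at 37 °C, formazan dissolved in DMSO/EtOH 1:1, absorbance read at 570/630 nm. Solvent 1% v/v DMSO. Mean ± SEM, two experiments in triplicate; one-way ANOVA.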

[14] = organism: Homo sapiens; assay: Potentiation of doxorubicin-induced cytotoxicity in human differentiated primary glioblastoma cells assessed as increase in doxorubicin-induced reduction in cell viability at 10 nM after 72 hrs by ATPlite luminescence assay; type: functional, cell-based; in short: as §4
[15] = organism: Homo sapiens; assay: Potentiation of doxorubicin-induced cytotoxicity in human differentiated primary glioblastoma cells assessed as increase in doxorubicin-induced reduction in cell viability at 10 nM after 24 hrs by LDH release assay; type: functional, cell-based
[16] = biological target: T1, ATP-dependent translocase ABCB1; assay: Inhibition of MDR1 in human primary mesothelioma stem cells assessed as increase in doxorubicin-induced reduction in cell viability at 10 nM after 24 hrs by LDH release assay; conditions: 0.01 µM
[17] = biological target: T1, ATP-dependent translocase ABCB1; assay: Inhibition of MDR1 in human primary glioblastoma stem cells assessed as increase in intracellular doxorubicin accumulation at 10 to 10000 nM after 3 hrs by spectrofluorimetric analysis; type: cell-based; in short: as §3
[18] = biological target: T2, Broad substrate specificity ATP-binding cassette transporter ABCG2 (Homo sapiens, UniProt Q9UNQ0); assay: Inhibition of BCRP (unknown origin) expressed in MDCK cells assessed as reduction in Hoechst 33342 efflux preincubated for 30 mins followed by Hoechst 3334 addition measured after 30 mins by fluorescence assay; type: cell-based; conditions: mdck
T2 sequence (Q9UNQ0 whole entry): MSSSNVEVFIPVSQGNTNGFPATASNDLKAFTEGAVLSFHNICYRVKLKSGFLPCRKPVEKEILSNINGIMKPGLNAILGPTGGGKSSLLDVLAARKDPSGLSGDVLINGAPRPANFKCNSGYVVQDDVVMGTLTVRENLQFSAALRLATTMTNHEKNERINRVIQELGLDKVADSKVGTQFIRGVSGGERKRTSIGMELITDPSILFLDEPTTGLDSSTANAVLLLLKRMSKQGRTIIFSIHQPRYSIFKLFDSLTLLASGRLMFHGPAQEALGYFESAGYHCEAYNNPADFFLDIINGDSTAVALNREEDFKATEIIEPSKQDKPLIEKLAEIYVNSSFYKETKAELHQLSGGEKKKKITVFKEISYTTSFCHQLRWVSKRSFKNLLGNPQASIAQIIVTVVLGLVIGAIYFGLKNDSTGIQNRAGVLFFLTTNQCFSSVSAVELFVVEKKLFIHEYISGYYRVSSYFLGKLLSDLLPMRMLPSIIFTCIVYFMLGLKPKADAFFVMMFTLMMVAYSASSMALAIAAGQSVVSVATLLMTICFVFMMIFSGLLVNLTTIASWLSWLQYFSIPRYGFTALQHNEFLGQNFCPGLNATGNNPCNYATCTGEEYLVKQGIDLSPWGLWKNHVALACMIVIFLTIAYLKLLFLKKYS
In short: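 MDCK-BCRP monolayers (30,000 cells/well, confluent overnight) preincubated 30 min at 37 °C with compound (0.1–100 µM final). Hoechst 33342 then added (8 µM final) for 30 min. Cells fixed 20 min in 4% PFA, washed with ice-cold PBS and read at ex 340/em 485 nm. EC50 fitted from % fluorescence increase over basal vs log dose. Mean ± SEM, three experiments in triplicate.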

[19] = organism: Homo sapiens; assay: Potentiation of doxorubicin-induced cytotoxicity in human differentiated primary mesothelioma cells assessed as increase in doxorubicin-induced reduction in cell viability at 10 nM after 72 hrs by ATPlite luminescence assay; type: functional, cell-based; in short: as §4
[20] = organism: Homo sapiens; assay: Potentiation of doxorubicin-induced cytotoxicity in human differentiated primary mesothelioma cells assessed as increase in doxorubicin-induced reduction in cell viability at 10 nM after 24 hrs by LDH release assay; type: functional, cell-based
[21] = biological target: T1, ATP-dependent translocase ABCB1; assay: Inhibition of MDR1 (unknown origin) expressed in MDCK cells assessed as increase in calcein-AM accumulation after 30 mins by calcein-AM dye based fluorescence assay; type: cell-based; conditions: read-out: EC50; in short: as §2
[22] = biological target: T1, ATP-dependent translocase ABCB1; assay: Inhibition of MDR1 in human primary mesothelioma stem cells assessed as increase in intracellular doxorubicin accumulation at 10 to 10000 nM after 3 hrs by spectrofluorimetric analysis; type: cell-based; in short: as §3
[23] = biological target: T1, ATP-dependent translocase ABCB1; assay: Inhibition of MDR1 in human primary glioblastoma stem cells assessed as increase in doxorubicin-induced reduction in cell viability at 10 nM after 24 hrs by LDH release assay; conditions: 0.01 µM
[24] = biological target: T1, ATP-dependent translocase ABCB1; assay: Inhibition of MDR1 in human primary glioblastoma stem cells assessed as increase in doxorubicin-induced reduction in cell viability at 1 uM after 24 hrs by LDH release assay
[25] = biological target: T1, ATP-dependent translocase ABCB1; assay: Inhibition of MDR1 in human primary mesothelioma stem cells assessed as increase in doxorubicin-induced reduction in cell viability at 1 uM after 72 hrs by ATPlite luminescence assay; in short: as §4
[26] = organism: Homo sapiens; assay: Potentiation of doxorubicin-induced cytotoxicity in human differentiated primary glioblastoma cells assessed as increase in doxorubicin-induced reduction in cell viability at 1 uM after 72 hrs by ATPlite luminescence assay; type: functional, cell-based; in short: as §4
[27] = organism: Homo sapiens; assay: Potentiation of doxorubicin-induced cytotoxicity in human differentiated primary glioblastoma cells assessed as increase in doxorubicin-induced reduction in cell viability at 1 uM after 24 hrs by LDH release assay; type: functional, cell-based
[28] = organism: Homo sapiens; assay: Potentiation of doxorubicin-induced cytotoxicity in human differentiated primary mesothelioma stem cells assessed as increase in doxorubicin-induced reduction in cell viability at 1 uM after 24 hrs by LDH release assay; type: functional, cell-based
[29] = biological target: T1, ATP-dependent translocase ABCB1; assay: Inhibition of MDR1 in human primary mesothelioma stem cells assessed as increase in doxorubicin-induced reduction in cell viability at 1 uM after 24 hrs by LDH release assay
[30] = organism: Homo sapiens; assay: Potentiation of doxorubicin-induced cytotoxicity in human differentiated primary mesothelioma stem cells assessed as increase in doxorubicin-induced reduction in cell viability at 1 uM after 72 hrs by ATPlite luminescence assay; type: functional, cell-based; in short: as §4
[31] = biological target: T1, ATP-dependent translocase ABCB1; assay: Inhibition of MDR1 in human primary glioblastoma stem cells assessed as increase in doxorubicin-induced reduction in cell viability at 1 uM after 72 hrs by ATPlite luminescence assay; in short: as §4

COc1cc2c(cc1OC)CN(Cc1ccc(-c3ccc(N(S(=O)(=O)c4ccccc4)S(=O)(=O)c4ccccc4)cc3)cc1)CC2
Activity [1]: inactive | EC50 [2]: Not Active | Activity [3]: inactive | inhibition (INH) [4]: Active | Activity [5]: inactive | Activity [6]: Non-Toxic | efflux ratio [7]: > 20 | Activity [8]: Non-Toxic | inhibition (INH) [9]: Active | inhibition (INH) [10]: Active | Activity [11]: inactive | inhibition (INH) [12]: Active | inhibition (INH) [13]: Active | Activity [14]: inactive | Activity [15]: inactive | inhibition (INH) [16]: Active | inhibition (INH) [17]: Active | EC50 [18]: Not Active | Activity [19]: inactive | Activity [20]: inactive | EC50 [21]: 15.3 nM | inhibition (INH) [22]: Active | inhibition (INH) [23]: Active

COc1cc2c(cc1OC)CN(CCc1ccc(NC(=O)c3cccc4c(=O)c5cccc(OC)c5[nH]c34)cc1)CC2 [ELACRIDAR]
inhibition (INH) [24]: Active | inhibition (INH) [25]: Active | Activity [5]: inactive | Activity [26]: inactive | Activity [11]: inactive | Activity [27]: inactive | Activity [28]: inactive | inhibition (INH) [29]: Active | inhibition (INH) [17]: Active | Activity [30]: inactive | inhibition (INH) [31]: Active | inhibition (INH) [22]: Active
